Experimental data as given in ChEMBL document CHEMBL1158339, “Synthesis and anti-microbial screening of some Schiff bases of 3-amino-6,8-dibromo-2-phenylquinazolin-4(3H)-ones” (2009).
Values after ≈ are worked out from the molar mass of the structure shown.

What was measured:
Type in all cases: functional
Staphylococcus aureus [1] = assay: Antibacterial activity against Staphylococcus aureus ATCC 9144 after 24 hrs by paper disk diffusion technique
Method in brief: (§1)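 Paper disc diffusion. Nutrient agar autoclaved 120 °C, 30 min, then inoculated at 40–50 °C with 1 ml/100 ml of a 10⁵ cfu/ml suspension matched to McFarland standard and poured to 3–4 mm. Discs impregnated with compound in dimethyl formamide are laid on the solidified agar. Plates are held 1 h at room temperature, then 24 h at 37 °C.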

[2] = test system: Staphylococcus epidermidis; assay: Antibacterial activity against Staphylococcus epidermidis ATCC 155 after 24 hrs by paper disk diffusion technique; method in brief: as §1
Micrococcus luteus [3] = assay: Antibacterial activity against Micrococcus luteus ATCC 4698 after 24 hrs by paper disk diffusion technique; method in brief: as §1
Bacillus cereus [4] = assay: Antibacterial activity against Bacillus cereus ATCC 11778 after 24 hrs by paper disk diffusion technique; method in brief: as §1
Escherichia coli [5] = assay: Antibacterial activity against Escherichia coli ATCC 25922 after 24 hrs by paper disk diffusion technique; method in brief: as §1
Pseudomonas aeruginosa [6] = assay: Antibacterial activity against Pseudomonas aeruginosa ATCC 2853 after 24 hrs by paper disk diffusion technique; method in brief: as §1
Klebsiella pneumoniae [7] = assay: Antibacterial activity against Klebsiella pneumoniae ATCC 11298 after 24 hrs by paper disk diffusion technique; method in brief: as §1
Aspergillus niger [8] = assay: Antifungal activity against Aspergillus niger ATCC 9029 after 48 hrs by paper disk diffusion technique
Method in brief: (§2)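 Fungal disc diffusion. Autoclaved (120 °C, 30 min) medium is inoculated at 40–50 °C with 1 ml/100 ml of a 10⁵ cfu/ml McFarland-matched suspension and poured to 3–4 mm. Compound-impregnated paper discs in dimethyl formamide are applied. Plates are held 1 h at room temperature, then incubated 48 h at 37 °C.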

Aspergillus fumigatus [9] = assay: Antifungal activity against Aspergillus fumigatus ATCC 46645 after 48 hrs by paper disk diffusion technique; method in brief: as §2
Staphylococcus aureus [10] = assay: Antibacterial activity against Staphylococcus aureus ATCC 9144 after 24 hrs by agar streak dilution method; settings: ATCC 9144, 24 h
Method in brief: (§3)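 Agar streak dilution MIC. Stock […] in dimethyl formamide. Graded quantities go into molten sterile nutrient agar, poured at 40–50 °C to 3–4 mm depth and left to solidify. Plates are streaked with about 10⁵ cfu/ml bacterial suspension and incubated 24 h at 37 °C. MIC is the lowest concentration with no visible growth.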

[11] = test system: Staphylococcus epidermidis; assay: Antibacterial activity against Staphylococcus epidermidis ATCC 155 after 24 hrs by agar streak dilution method; settings: ATCC 155, 24 h; method in brief: as §3
Micrococcus luteus [12] = assay: Antibacterial activity against Micrococcus luteus ATCC 4698 after 24 hrs by agar streak dilution method; settings: NCTC 2665, 24 h; method in brief: as §3
Bacillus cereus [13] = assay: Antibacterial activity against Bacillus cereus ATCC 11778 after 24 hrs by agar streak dilution method; settings: ATCC 11778, 24 h; method in brief: as §3
Escherichia coli [14] = assay: Antibacterial activity against Escherichia coli ATCC 25922 after 24 hrs by agar streak dilution method; settings: ATCC 25922, 24 h; method in brief: as §3
Pseudomonas aeruginosa [15] = assay: Antibacterial activity against Pseudomonas aeruginosa ATCC 2853 after 24 hrs by agar streak dilution method; settings: ATCC 2853, 24 h; method in brief: as §3
Klebsiella pneumoniae [16] = assay: Antibacterial activity against Klebsiella pneumoniae ATCC 11298 after 24 hrs by agar streak dilution method; settings: ATCC 11298, 24 h; method in brief: as §3
Aspergillus niger [17] = assay: Antifungal activity against Aspergillus niger ATCC 9029 after 48 hrs by agar streak dilution method; settings: ATCC 9029, 48 h
Method in brief: as §3, with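 “Fungal agar” for “Agar”, “dilution.” for “dilution MIC.”, “Sabouraud dextrose” for “nutrient”, “inoculated” for “streaked”, “cfu/ml” for “cfu/ml bacterial”, “48” for “24”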

Aspergillus fumigatus [18] = assay: Antifungal activity against Aspergillus fumigatus ATCC 46645 after 48 hrs by agar streak dilution method; settings: ATCC 46645, 48 h
Method in brief: as §3, with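 “Fungal agar” for “Agar”, “dilution.” for “dilution MIC.”, “Sabouraud dextrose” for “nutrient”, “inoculated” for “streaked”, “cfu/ml” for “cfu/ml bacterial”, “48” for “24”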

Row | MIC (Staphylococcus aureus [10]) [µg/mL] | MIC [11] [µg/mL] | MIC (Micrococcus luteus [12]) [µg/mL] | MIC (Bacillus cereus [13]) [µg/mL] | MIC (Escherichia coli [14]) [µg/mL] | MIC (Pseudomonas aeruginosa [15]) [µg/mL] | MIC (Klebsiella pneumoniae [16]) [µg/mL] | MIC (Aspergillus niger [17]) [µg/mL] | MIC (Aspergillus fumigatus [18]) [µg/mL] | Compound | inhibition zone (IZ) (Staphylococcus aureus [1]) [mm] | inhibition zone (IZ) [2] [mm] | inhibition zone (IZ) (Micrococcus luteus [3]) [mm] | inhibition zone (IZ) (Bacillus cereus [4]) [mm] | inhibition zone (IZ) (Escherichia coli [5]) [mm] | inhibition zone (IZ) (Pseudomonas aeruginosa [6]) [mm] | inhibition zone (IZ) (Klebsiella pneumoniae [7]) [mm] | inhibition zone (IZ) (Aspergillus niger [8]) [mm] | inhibition zone (IZ) (Aspergillus fumigatus [9]) [mm]
1 | 32.1 (≈ 62.6 µM) | 22.2 (≈ 43.3 µM) | 34.2 (≈ 66.6 µM) | 31.9 (≈ 62.2 µM) | 29.9 (≈ 58.3 µM) | 36.2 (≈ 70.5 µM) | 33.4 (≈ 65.1 µM) | 10.1 (≈ 19.7 µM) | 12.3 (≈ 24 µM) | COc1ccc(/C=N/n2c(-c3ccccc3)nc3c(Br)cc(Br)cc3c2=O)cc1 | 19 | 20 | 18 | 19 | 19 | 16 | 20 | 23 | 24
2 | 23.8 (≈ 46.7 µM) | 21.4 (≈ 42 µM) | 22.8 (≈ 44.8 µM) | 21.9 (≈ 43 µM) | 20.1 (≈ 39.5 µM) | 25.1 (≈ 49.3 µM) | 19.8 (≈ 38.9 µM) | 11.8 (≈ 23.2 µM) | 14.6 (≈ 28.7 µM) | O=c1c2cc(Br)cc(Br)c2nc(-c2ccccc2)n1/N=C/C=C/c1ccccc1 | 20 | 24 | 21 | 23 | 25 | 19 | 25 | 24 | 22
3 | 28.4 (≈ 54.9 µM) | 25.6 (≈ 49.5 µM) | 33.8 (≈ 65.3 µM) | 36.1 (≈ 69.7 µM) | 20.2 (≈ 39 µM) | 22.8 (≈ 44 µM) | 21.8 (≈ 42.1 µM) | 10.2 (≈ 19.7 µM) | 12.6 (≈ 24.3 µM) | O=c1c2cc(Br)cc(Br)c2nc(-c2ccccc2)n1/N=C/c1ccc(Cl)cc1 | 19 | 20 | 23 | 19 | 27 | 26 | 25 | 25 | 22
4 | 21.6 (≈ 40.8 µM) | 24.2 (≈ 45.7 µM) | 28.1 (≈ 53.1 µM) | 35.1 (≈ 66.3 µM) | 31.2 (≈ 59 µM) | 33.4 (≈ 63.1 µM) | 28.2 (≈ 53.3 µM) | 12.7 (≈ 24 µM) | 15.2 (≈ 28.7 µM) | COc1cc(/C=N/n2c(-c3ccccc3)nc3c(Br)cc(Br)cc3c2=O)ccc1O | 23 | 23 | 24 | 17 | 24 | 19 | 23 | 24 | 23
5 | 27.9 (≈ 53 µM) | 19.8 (≈ 37.6 µM) | 26.2 (≈ 49.8 µM) | 30.1 (≈ 57.2 µM) | 29.1 (≈ 55.3 µM) | 32.1 (≈ 61 µM) | 22.7 (≈ 43.1 µM) | 14.7 (≈ 27.9 µM) | 15.9 (≈ 30.2 µM) | CN(C)c1ccc(/C=N/n2c(-c3ccccc3)nc3c(Br)cc(Br)cc3c2=O)cc1 | 19 | 25 | 21 | 19 | 20 | 18 | 23 | 19 | 22
6 | 31.1 (≈ 62.6 µM) | 22.6 (≈ 45.5 µM) | 25.1 (≈ 50.5 µM) | 21.9 (≈ 44 µM) | 19.8 (≈ 39.8 µM) | 21.2 (≈ 42.6 µM) | 29.1 (≈ 58.5 µM) | 15.2 (≈ 30.6 µM) | 14.6 (≈ 29.4 µM) | Cc1ccc(/C=N/n2c(-c3ccccc3)nc3c(Br)cc(Br)cc3c2=O)cc1 | 18 | 20 | 23 | 21 | 24 | 22 | 19 | 22 | 24
